This note sets out measurements from PubChem BioAssay.

SMILES strings stand for the structures. Calls of active or inactive are those of the source.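 Rule for the calls, unless noted: active = GFP response above 150% of the DMSO level; inconclusive = fewer than 70 events counted for a yeast strain; inactive = the rest.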

Assay [1] is described as follows: hit retest on RPL19A-GFP reporter strain – cell-based, S. cerevisiae, flow cytometry, cherry picks, mother/daughter gates, confirmation (AID 2270;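 active = GFP response below 50% of the DMSO control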). To be noted: 3 h, at 10 µM, stronger effect = lower value, 100 = same GFP as DMSO wells. For orientation: A flow cytometer gives signals particle by particle.
Assay [2] is described as follows: yeast TOR pathway reporter LAP4-GFP change – cell-based, cherry picks, flow cytometry, mother/daughter gates, confirmation (AID 2271;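 active = GFP response above 150% of the DMSO control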;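 note: ratio of sample to DMSO plate mean so 100% equals DMSO level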). To be noted: S. cerevisiae LAP4-GFP strain, 3 h, at 10 µM, stronger effect = higher value, 100 means same as DMSO control. An outline of the steps:
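System: Alexa 633-stained baker's yeast GFP-fusion strain; quantity: 0.2 OD600 cells; timing: compound exposure 3 h at 30 °C, end-over-end rotation; detection: HT flow cytometry, GFP fluorescence channel; measure: per-gate (all, mother, daughter) GFP response vs DMSO; control set: DMSO-only negative wells, rapamycin 400 ng/mL positive wells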

Assay [3] can be described thus: TOR pathway reporter MEP2-GFP, retest of hits – S. cerevisiae, flow cytometry GFP, cherry picks, confirmation (AID 2272;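 active = GFP response above 150% of the DMSO control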;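 note: ratio of well signal to plate DMSO mean so 100% equals DMSO level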). The note with it: S. cerevisiae MEP2-GFP strain, 3 h, at 10 µM, stronger effect = higher value.
A short description of assay [4]: yeast AGP1-GFP fluorescence change, single-dose – cell-based, flow cytometry, S. cerevisiae, cherry picks, confirmation (AID 2273).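 Note: median GFP channel fluorescence over the whole cell population gate.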 The note with it: S. cerevisiae AGP1-GFP strain, 3 h, at 10 µM.
The nature of assay [5]: TOR pathway CIT2 reporter hit retest – S. cerevisiae, GFP fusion, cherry picks, mother/daughter gates, confirmation (AID 2274). The note with it: S. cerevisiae CIT2-GFP strain, flow cytometry, 3 h, at 10 µM, stronger effect = higher value.
[6] abbreviates: measured here: daughter cell gate.
The mark [7] stands for this setting: measured here: mother cell gate.
Setting [8] is: measured here: daughter cell gate response.
The mark [9] stands for this setting: measured here: mother cell gate response.

For `Cc1cc(N2CCN(C(=O)c3ccco3)CC2)n2ncc(-c3ccccc3)c2n1`, the GFP response vs DMSO in assay [1] is 108% (inactive); in assay [1] (setting [6]), 90.8%; in assay [1] (setting [7]), 101%; in assay [3], 116% (inactive). Moreover, the figures for the GFP response relative to DMSO in assay [2], in assay [2] (setting [8]) and in assay [2] (setting [9]) were 108% (inactive), 96% and 105%, respectively. Also, the GFP response, % of DMSO in assay [4] was 106% (inactive); in assay [5] it was 118% (inactive); in assay [5] (setting [6]) it was 95.8%; in assay [5] (setting [7]), 107%.

For the molecule `COc1ccc(-c2nnc(NC(=O)c3ccc(S(=O)(=O)N4COCC4(C)C)cc3)o2)cc1`, the GFP response vs DMSO is 96.5% (inactive) in assay [1], 98.1% in assay [1] (setting [6]), 94% in assay [1] (setting [7]) and 103% (inactive) in assay [3]. For the same molecule, the GFP response relative to DMSO in assay [2] is 95.3% (inactive); in assay [2] (setting [8]), 92.9%; in assay [2] (setting [9]) it was 97.4%. In addition, the GFP response, % of DMSO was 103% (inactive) in assay [4], 98.6% (inactive) in assay [5], 99.3% in assay [5] (setting [6]) and 98.2% in assay [5] (setting [7]).

For `COc1ccc(/C=N/Nc2nc(-c3cccnc3)nc3ccccc23)c(OC)c1`, the GFP response vs DMSO in assay [1] was 98% (inactive); in assay [1] (setting [6]), 97.6%; in assay [1] (setting [7]) it was 98.2%; in assay [3], 111% (inactive). In addition, the figures for the GFP response relative to DMSO in assay [2], in assay [2] (setting [8]) and in assay [2] (setting [9]) were 96.7% (inactive), 94.4% and 98.3%, respectively. Besides, the GFP response, % of DMSO in assay [4] is 96.8% (inactive); in assay [5], 108% (inactive); in assay [5] (setting [6]), 112%; in assay [5] (setting [7]), 107%.

For the molecule `Cc1ccc(C)c(N2CCN(C(=O)c3ccccc3Br)CC2)c1`, the GFP response vs DMSO is 105% (inactive) in assay [1], 102% in assay [1] (setting [6]), 99.5% in assay [1] (setting [7]) and 109% (inactive) in assay [3]. For the same molecule, the GFP response relative to DMSO in assay [2] is 101% (inactive); in assay [2] (setting [8]), 101%; in assay [2] (setting [9]) it was 100%. For the same molecule, the GFP response, % of DMSO is 98.8% (inactive) in assay [4], 106% (inactive) in assay [5], 103% in assay [5] (setting [6]) and 105% in assay [5] (setting [7]).

As to `Cn1cc(/C=C/c2cc[n+](C)cc2)c2cc(Cl)ccc21`, the GFP response vs DMSO was 99.2% (inactive) in assay [1], 97.9% in assay [1] (setting [6]), 100% in assay [1] (setting [7]) and 122% (inactive) in assay [3]. In addition, the GFP response relative to DMSO is 111% (inactive) in assay [2], 112% in assay [2] (setting [8]) and 110% in assay [2] (setting [9]). In addition, the GFP response, % of DMSO was 111% (inactive) in assay [4], 125% (inactive) in assay [5], 128% in assay [5] (setting [6]) and 124% in assay [5] (setting [7]).

In the case of `CCc1nnc(NC(=O)c2ccc(S(=O)(=O)N(C)Cc3ccccc3)cc2)o1`, the GFP response vs DMSO in assay [1] is 99% (inactive); in assay [1] (setting [6]), 99.5%; in assay [1] (setting [7]), 98.5%; in assay [3], 104% (inactive). The GFP response relative to DMSO is 103% (inactive) in assay [2], 106% in assay [2] (setting [8]) and 103% in assay [2] (setting [9]). Further, the GFP response, % of DMSO was 103% (inactive) in assay [4], 103% (inactive) in assay [5], 99.7% in assay [5] (setting [6]) and 105% in assay [5] (setting [7]).

Consider `CC(NCCS(=O)(=O)c1ccc(Cl)cc1)c1cccc(Cl)c1` (stereo not drawn), for which the GFP response vs DMSO in assay [1] was 95.1% (inactive); in assay [1] (setting [6]), 96.4%; in assay [1] (setting [7]), 94%; in assay [3], 106% (inactive). Further, the GFP response relative to DMSO is 97.7% (inactive) in assay [2], 96% in assay [2] (setting [8]) and 99.5% in assay [2] (setting [9]). Further, the GFP response, % of DMSO was 98.2% (inactive) in assay [4], 97.2% (inactive) in assay [5], 97.6% in assay [5] (setting [6]) and 98.2% in assay [5] (setting [7]).

As for `CCOC(=O)c1c(C)oc2c1c(C(c1cccnc1)N1CCOCC1)c(O)c1ccccc12` (stereo not drawn), the GFP response vs DMSO was 95% (inactive) in assay [1], 98.5% in assay [1] (setting [6]), 89.6% in assay [1] (setting [7]) and 124% (inactive) in assay [3]. The figures for the GFP response relative to DMSO in assay [2], in assay [2] (setting [8]) and in assay [2] (setting [9]) were 203% (active), 199% and 188%, respectively. Also, the GFP response, % of DMSO in assay [4] is 104% (inactive); in assay [5], 97.8% (inactive); in assay [5] (setting [6]), 109%; in assay [5] (setting [7]), 86.3%.

For `COc1ccc(NC(=O)COC(=O)c2ccco2)c([N+](=O)[O-])c1`, the GFP response vs DMSO was 99.5% (inactive) in assay [1], 98.5% in assay [1] (setting [6]), 96.7% in assay [1] (setting [7]) and 108% (inactive) in assay [3]. For the same molecule, the GFP response relative to DMSO in assay [2] was 103% (inactive); in assay [2] (setting [8]) it was 99.3%; in assay [2] (setting [9]), 102%. Also, the GFP response, % of DMSO is 98.9% (inactive) in assay [4], 99.3% (inactive) in assay [5], 92.7% in assay [5] (setting [6]) and 98% in assay [5] (setting [7]).

Regarding `CCCCc1[nH]nc2c1C1(C(=O)N(CC)c3ccccc31)C(C#N)=C(N)O2` (stereo not drawn), the GFP response vs DMSO in assay [1] is 105% (inactive); in assay [1] (setting [6]), 101%; in assay [1] (setting [7]), 103%; in assay [3] it was 101% (inactive). The values for the GFP response relative to DMSO in assay [2], in assay [2] (setting [8]) and in assay [2] (setting [9]) were 98.2% (inactive), 97.5% and 98.4%, respectively. The GFP response, % of DMSO was 106% (inactive) in assay [4], 102% (inactive) in assay [5], 97.4% in assay [5] (setting [6]) and 95.6% in assay [5] (setting [7]).

Turning to `CC(C)c1nc2ccccn2c1NC1CCCCC1`, the GFP response vs DMSO is 101% (inactive) in assay [1], 98.4% in assay [1] (setting [6]), 98% in assay [1] (setting [7]) and 100% (inactive) in assay [3]. The GFP response relative to DMSO is 97.9% (inactive) in assay [2], 99.2% in assay [2] (setting [8]) and 98.3% in assay [2] (setting [9]). Further, the GFP response, % of DMSO in assay [4] was 102% (inactive); in assay [5] it was 101% (inactive); in assay [5] (setting [6]) it was 103%; in assay [5] (setting [7]) it was 101%.

As to `COCCN1C2=C(COC(C)(C)C2)C(=S)NC1c1ccccc1` (stereo not drawn), the GFP response vs DMSO is 98% (inactive) in assay [1], 98.9% in assay [1] (setting [6]), 99% in assay [1] (setting [7]) and 107% (inactive) in assay [3]. The GFP response relative to DMSO in assay [2] was 94.1% (inactive); in assay [2] (setting [8]), 96%; in assay [2] (setting [9]), 94%. For the same molecule, the GFP response, % of DMSO is 99.1% (inactive) in assay [4], 107% (inactive) in assay [5], 108% in assay [5] (setting [6]) and 108% in assay [5] (setting [7]).

As to `COc1cccc2c1Oc1ncccc1N(C(=O)CCC(=O)NCc1ccc(F)cc1)C2`, the GFP response vs DMSO is 98% (inactive) in assay [1], 98.1% in assay [1] (setting [6]), 98.2% in assay [1] (setting [7]) and 102% (inactive) in assay [3]. Besides, the GFP response relative to DMSO in assay [2] was 101% (inactive); in assay [2] (setting [8]) it was 101%; in assay [2] (setting [9]) it was 99.3%. The GFP response, % of DMSO is 96.6% (inactive) in assay [4], 105% (inactive) in assay [5], 105% in assay [5] (setting [6]) and 104% in assay [5] (setting [7]).
